In ChEMBL document CHEMBL4052644, “Synthesis of novel benzylidene analogues of betulinic acid as potent cytotoxic agents” (Eur J Med Chem, 2017):

Legend:
PC-3 [1] = assay: Growth inhibition of human PC3 cells at 10 uM after 48 hrs by SRB assay relative to control; assay type: functional; conditions: PC-3, 48 h, read-out: GI
In short: (§1)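 Primary SRB screen of every compound at a single concentration of 10 µM. Growth inhibition is expressed relative to control.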

[2] = Selectivity index, ratio of IC50 for human FR2 cells to IC50 for human HCT116 cells; assay type: functional
In short: (§2)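 Selectivity index is the IC50 in normal breast epithelial fR2 cells divided by the IC50 in each cancer line. All IC50 values come from the SRB assay.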

HCT-116 [3] = assay: Growth inhibition of human HCT116 cells at 10 uM after 48 hrs by SRB assay relative to control; assay type: functional; conditions: HCT-116, 48 h, read-out: GI; in short: as §1
[4] = Selectivity index, ratio of IC50 for human FR2 cells to IC50 for human A549 cells; assay type: functional; in short: as §2
HCT-116 [5] = assay: Induction of morphological changes in human HCT116 cells assessed as change in cell morphology after 24 hrs by phase contrast microscopic method; assay type: functional, cell-based
In short: (§3)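 HCT 116 cells were treated at 0.7, 1.4, 2.0 and 2.5 µM for 24 h, then examined under a phase contrast microscope for growth arrest and morphological change.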

PC-3 [6] = assay: Cytotoxicity against human PC3 cells assessed as reduction in cell viability after 48 hrs by SRB assay; assay type: functional, cell-based; conditions: PC-3, 48 h
In short: (§4)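 SRB assay. Compounds active at 10 µM in the primary screen were retested at 1, 2.5 and 5 µM, and IC50 was calculated from these concentrations. The normal breast epithelial line fR2 was tested alongside the cancer lines.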

HCT-116 [7] = assay: Cytotoxicity against human HCT116 cells assessed as reduction in cell viability after 48 hrs by SRB assay; assay type: functional, cell-based; conditions: HCT-116, 48 h; in short: as §4
[8] = Cytotoxicity against human FR2 cells assessed as reduction in cell viability after 48 hrs by SRB assay; assay type: cell-based; conditions: FR2, 48 h; in short: as §4
MIA PaCa-2 [9] = assay: Growth inhibition of human MIAPaCa2 at 10 uM after 48 hrs by SRB assay relative to control; assay type: functional; conditions: MIA PaCa-2, 48 h, read-out: GI; in short: as §1
[10] = Selectivity index, ratio of IC50 for human FR2 cells to IC50 for human MCF7 cells; assay type: functional; in short: as §2
A549 [11] = assay: Cytotoxicity against human A549 cells assessed as reduction in cell viability after 48 hrs by SRB assay; assay type: functional, cell-based; conditions: A549, 48 h; in short: as §4
MIA PaCa-2 [12] = assay: Cytotoxicity against human MIAPaCa2 cells assessed as reduction in cell viability after 48 hrs by SRB assay; assay type: functional, cell-based; conditions: MIA PaCa-2, 48 h; in short: as §4
[13] = Selectivity index, ratio of IC50 for human FR2 cells to IC50 for human PC3 cells; assay type: functional; in short: as §2
HCT-116 [14] = assay: Induction of morphological changes in human HCT116 cells assessed as cell growth arrest after 24 hrs by phase contrast microscopic method; assay type: functional, cell-based; in short: as §3
HCT-116 [15] = assay: Induction of mitochondrial membrane potential loss in human HCT116 cells after 24 hrs by rhodamine-123 dye based fluorescence microscopy; assay type: functional, cell-based
In short: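 HCT-116 cells were treated at 0.7, 1.4, 2.0 and 2.5 µM and stained with rhodamine-123. Loss of membrane potential was read as a decrease in fluorescence compared with untreated cells.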

HCT-116 [16] = assay: Antimigratory activity in human HCT116 cells assessed as inhibition of wound closure after 24 hrs by wound healing assay; assay type: functional, cell-based
In short: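 HCT 116 monolayers were scratched, then treated at 1.4, 2.0 and 2.5 µM for 24 h. Wound area was measured at 0 and 24 h. Migration was derived from the recovered scratch area relative to 0 h and to the matching control.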

A549 [17] = assay: Growth inhibition of human A549 cells at 10 uM after 48 hrs by SRB assay relative to control; assay type: functional; conditions: A549, 48 h, read-out: GI; in short: as §1
HCT-116 [18] = assay: Antiproliferative activity against human HCT116 cells assessed as reduction in colony formation after 14 days by crystal violet staining based clonogenic assay; assay type: functional, cell-based
In short: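 HCT 116 cells were treated at 0.7, 1.4 and 2.8 µM. Colonies formed over 14 days of treatment and were compared with untreated control.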

MCF7 [19] = assay: Cytotoxicity against human MCF7 cells assessed as reduction in cell viability after 48 hrs by SRB assay; assay type: functional, cell-based; conditions: MCF7, 48 h; in short: as §4
[20] = Selectivity index, ratio of IC50 for human FR2 cells to IC50 for human MIAPaCa2 cells; assay type: functional; in short: as §2
MCF7 [21] = assay: Growth inhibition of human MCF7 cells at 10 uM after 48 hrs by SRB assay relative to control; assay type: functional; conditions: MCF7, 48 h, read-out: GI; in short: as §1
SK-MEL-2 = assay: Cytotoxicity against human SK-MEL-2 cells assessed as reduction in cell viability; assay type: functional, cell-based
A549 [22] = assay: Growth inhibition of human A549 cells after 18 hrs; assay type: functional, cell-based; conditions: A549, 18 h
In short: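 Sulforhodamine B (SRB) assay on A-549 human lung cancer cells. Compounds were first screened at 10 µM. Those active at 10 µM were retested at 1, 2.5 and 5 µM, and IC50 was calculated from these concentrations.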

DLD-1 = assay: Cytotoxicity against human DLD1 cells assessed as cell growth inhibition after 18 hrs; assay type: functional, cell-based; conditions: DLD-1, 18 h

Compound | inhibition of growth at 10 µM (PC-3 [1]) [%] | Ratio IC50 [2] | inhibition of growth at 10 µM (HCT-116 [3]) [%] | Ratio IC50 [4] | IC50 (PC-3 [6]) [µM] | IC50 (HCT-116 [7]) [µM] | IC50 [8] [µM] | inhibition of growth at 10 µM (MIA PaCa-2 [9]) [%] | Ratio IC50 [10] | IC50 (A549 [11]) [µM] | IC50 (MIA PaCa-2 [12]) [µM] | Ratio IC50 [13] | inhibition of growth at 10 µM (A549 [17]) [%] | IC50 (MCF7 [19]) [µM] | Ratio IC50 [20] | inhibition of growth at 10 µM (MCF7 [21]) [%] | further results
C=C(C)[C@@H]1CC[C@]2(C(=O)O)CC[C@]3(C)[C@H](CC[C@@H]4[C@@]5(C)C/C(=C\c6ccc([N+](=O)[O-])cc6)[C@H](O)C(C)(C)[C@@H]5CC[C@]43C)[C@@H]12 | 56 | 12.35 | 92 | 11.2 | 1.6 | 1.36 | 16.8 | 81 | 4.8 | 1.5 | 3.2 | 10.5 | 73 | 3.5 | 5.25 | 85 | Activity (HCT-116 [5]): Dose-dependent effect; Activity (HCT-116 [14]): Dose-dependent effect; Activity (HCT-116 [15]): Dose-dependent effect; inhibition (HCT-116 [16]): Dose-dependent effect; inhibition (HCT-116 [18]): Dose-dependent effect
CC(C)[C@@H]1CC[C@]2(C(=O)O)CC[C@]3(C)[C@H](CC[C@@H]4[C@@]5(C)C=C(Cl)C(=O)C(C)(C)[C@@H]5CC[C@]43C)[C@@H]12 |  |  |  |  |  |  |  |  |  |  |  |  |  |  |  |  | IC50 (SK-MEL-2): 0.13 µM
C=C(C)[C@@H]1CC[C@]2(C(=O)OCC(N)(CO)CO)CC[C@]3(C)[C@H](CC[C@@H]4[C@@]5(C)CC[C@H](OC(C)=O)C(C)(C)[C@@H]5CC[C@]43C)[C@@H]12 |  |  |  |  |  |  |  |  |  |  |  |  |  |  |  |  | IC50 (A549 [22]): 2.5 µM
CC(C)[C@@H]1CC[C@]2(C(=O)O)CC[C@]3(C)[C@H](CC[C@@H]4[C@@]5(C)C=C(C#N)C(=O)C(C)(C)[C@@H]5CC[C@]43C)[C@@H]12 |  |  |  |  |  |  |  |  |  |  |  |  |  |  |  |  | IC50 (SK-MEL-2): 0.81 µM
C=C(C)[C@@H]1CC[C@]2(C(=O)O)CC[C@]3(C)[C@H](CC[C@@H]4[C@@]5(C)C/C(=C\c6cccc7ccccc67)C(=O)C(C)(C)[C@@H]5CC[C@]43C)[C@@H]12 | 71 | 1.463 | 62 | 3.977 | 5.3 | 8.4 | 12.3 | 64 | 1.429 | 3.09 | 7.9 | 2.318 | 90 | 8.6 | 1.555 | 67 | 
C=C(C)[C@@H]1CC[C@]2(C(=O)O)CC[C@]3(C)[C@H](CC[C@@H]4[C@@]5(C)C/C(=C\c6ccsc6)C(=O)C(C)(C)[C@@H]5CC[C@]43C)[C@@H]12 | 82 | 4.066 | 91 | 5.317 | 6.7 | 5.1 | 20.7 | 76 | 7.151 | 3.9 | 5.3 | 3.095 | 95 | 2.9 | 3.913 | 92 | 
C=C(C)[C@@H]1CC[C@]2(C(=O)O)CC[C@]3(C)[C@H](CC[C@@H]4[C@@]5(C)C/C(=C\c6cccc([N+](=O)[O-])c6)[C@H](O)C(C)(C)[C@@H]5CC[C@]43C)[C@@H]12 | 80 | 3.092 | 88 | 9.88 | 4.1 | 3.9 | 12.1 | 80 | 2.68 | 1.22 | 6.7 | 2.941 | 92 | 4.5 | 1.8 | 77 | 
C=C(C)[C@@H]1CC[C@]2(C(=O)O)CC[C@]3(C)[C@H](CC[C@@H]4[C@@]5(C)C/C(=C\c6cccnc6)C(=O)C(C)(C)[C@@H]5CC[C@]43C)[C@@H]12 | 67 | 50.76 | 96 | 32.25 | 6.6 | 1.97 | 100 | 97 | 38.46 | 3.1 | 4.9 | 15.15 | 94 | 2.6 | 20.4 | 97 | 
C=C(C)[C@@H]1CC[C@]2(COC(C)=O)CC[C@]3(C)[C@H](CC[C@@H]4[C@@]5(C)CC[C@H](O[C@H]6O[C@H](CO)[C@@H](O)[C@H](O)[C@H]6O)C(C)(C)[C@@H]5CC[C@]43C)[C@@H]12 |  |  |  |  |  |  |  |  |  |  |  |  |  |  |  |  | IC50 (DLD-1): 4.45 µM
C=C(C)[C@@H]1CC[C@]2(C(=O)O)CC[C@]3(C)[C@H](CC[C@@H]4[C@@]5(C)C/C(=C\c6ccc(F)cc6)C(=O)C(C)(C)[C@@H]5CC[C@]43C)[C@@H]12 | 95 | 19.73 | 99 | 27.33 | 6.4 | 3.6 | 71.1 | 96 | 16.15 | 2.6 | 5.4 | 11.1 | 92 | 4.4 | 13.15 | 95 | 
